Source: PubChem BioAssay (Johns Hopkins Ion Channel Center)
Hits are enriched below; roughly 3.1% of the tested compounds scored in any of these assays.
KCNK3 inh: human KCNK3 channel inhibition, primary screen; O14649; CHO-KCNK3 thallium flux, FluxOR fluorescence; hits give low values; B-score at 10 µM; hit rate 0.84% among 340,000; AID 602410;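 active = B-score under library mean minus 4 SD, starting fluorescence ratio at most library mean plus 5 SD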;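 also: more negative B-score means stronger inhibition of thallium flux through KCNK3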
hERG rescue: compounds protecting human hERG from proarrhythmic drug block; activation (rescue from dofetilide block), less the hit threshold, % at 10 µM; AID 1511; CHO-hERG, FluxOR thallium flux, dofetilide IC70 present; hit rate 0.51% among 310,000;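 active = activation above the mean of controls blocked by dofetilide plus 5 SD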;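 also: thallium influx through hERG after potassium depolarization seen as dye fluorescence rise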
KCNK9 block: human KCNK9 channel inhibition. hit rate 1.2% among 310,000. B-score at 10 µM. HEK293 KCNK9, FluxOR thallium flux fluorescence; hits give low values. AID 488922;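 active = ratio B-score over 3 SD below the library mean, with starting fluorescence within 5 SD of its mean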;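 also: negative B-score means less thallium flux so channel inhibition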
KCNQ1 pot: human KCNQ1 channel potentiation or activation; P51787; CHO-K1 KCNQ1, thallium flux FluxOR fluorescence; hits give high values; B-score at 10 µM; hit rate 0.35% among 310,000; AID 2648;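 active = fluorescence ratio B-score, a plate-corrected score, at least three library SD, with initial intensity B-score within 5 SD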
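Schedule – 37 °C overnight plating, 90-min dark dye load, 20-min compound pretreatment · System – stable KCNQ1 CHO-K1 line · Probe or stimulus – thallium- and potassium-containing depolarizing buffer · Measured by – kinetic FluxOR fluorescence, 10 s baseline plus 110 s post-stimulus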
KCNQ1 block: inhibitors of human KCNQ1 potassium channel | P51787 | hit rate 1.3% among 310,000 | B-score at 10 µM | CHO-K1 KCNQ1, FluxOR thallium flux fluorescence; hits give high values | AID 2642;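 active = compounds whose thallium flux B-score, printed positive for inhibition, exceeds three library SD while starting fluorescence stays within three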;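 also: channel opened by potassium depolarization with thallium stimulus after 20 min compound exposure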
KCNQ1 block val: confirmation of human KCNQ1 potassium channel inhibitors | shares compounds with KCNQ1 block | KCNQ1 cell line, FluxOR thallium flux fluorescence | inhibition, % at 10 µM | hit rate 93% among 1,600;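 active = primary screen active, with duplicate mean exceeding buffer control mean plus 3 SD of buffer wells, cut at about 28% in these data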;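 also: 0% = buffer control ratio and 100% = XE991 inhibitor control ratio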
CHO Tl flux: counter-screen for KCNQ1 inhibitors: effect in parental CHO cells | shares compounds with KCNQ1 block | parental CHO-K1, FluxOR thallium flux fluorescence ratio; hits give low values; zero means no signal rise above baseline | fluorescence ratio (Tl flux) at 10 µM | hit rate 21% among 1,600;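 active = mean of duplicate thallium-flux fluorescence ratios in parental host cells more than 5 SD below the buffer control mean, cut at about 0.38 in these data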;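 also: ratio is peak minus minimum fluorescence divided by baseline fluorescence; actives read low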
KCNQ1 APC inh: human KCNQ1 inhibition validated by electrophysiology; calls only at 10 µM; shares compounds with KCNQ1 block; AID 624120; hit rate 20% among 490; KCNQ1-CHO cells, automated patch clamp current;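 active = KCNQ1 current drop exceeding 3 SD of negative control wells, seen in both duplicate runs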;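 also: steady state current during a 2 s step from -80 to +40 mV; negative values mean current inhibition and positive values mean potentiation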
KCNQ2 spec: rat KCNQ2 inhibition in KCNQ1 inhibitor specificity screen. hit rate 71% among 1,600. KCNQ2 cells, FluxOR thallium flux fluorescence. shares compounds with KCNQ1 block. inhibition, % at 10 µM;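 active = mean percent inhibition of the KCNQ2 thallium signal more than 5 SD above the buffer-only control wells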;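 also: KCNQ2 expressed in CHO cells; 0% = buffer control wells and 100% = XE-991 inhibitor control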
KCNQ1 KCNE1 spec: KCNQ1 inhibitor that also blocks human KCNQ1/KCNE1 channel | hit rate 77% among 1,600 | shares compounds with KCNQ1 block | inhibition, % at 10 µM | KCNQ1/KCNE1 cells, FluxOR thallium flux fluorescence | AID 652147;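 active = mean percent inhibition of duplicate wells above the buffer-only control mean plus 3 SD of those controls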;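 also: 0% = buffer only wells and 100% = XE-991 inhibitor control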
Target sequence (P51787 whole entry, looked up): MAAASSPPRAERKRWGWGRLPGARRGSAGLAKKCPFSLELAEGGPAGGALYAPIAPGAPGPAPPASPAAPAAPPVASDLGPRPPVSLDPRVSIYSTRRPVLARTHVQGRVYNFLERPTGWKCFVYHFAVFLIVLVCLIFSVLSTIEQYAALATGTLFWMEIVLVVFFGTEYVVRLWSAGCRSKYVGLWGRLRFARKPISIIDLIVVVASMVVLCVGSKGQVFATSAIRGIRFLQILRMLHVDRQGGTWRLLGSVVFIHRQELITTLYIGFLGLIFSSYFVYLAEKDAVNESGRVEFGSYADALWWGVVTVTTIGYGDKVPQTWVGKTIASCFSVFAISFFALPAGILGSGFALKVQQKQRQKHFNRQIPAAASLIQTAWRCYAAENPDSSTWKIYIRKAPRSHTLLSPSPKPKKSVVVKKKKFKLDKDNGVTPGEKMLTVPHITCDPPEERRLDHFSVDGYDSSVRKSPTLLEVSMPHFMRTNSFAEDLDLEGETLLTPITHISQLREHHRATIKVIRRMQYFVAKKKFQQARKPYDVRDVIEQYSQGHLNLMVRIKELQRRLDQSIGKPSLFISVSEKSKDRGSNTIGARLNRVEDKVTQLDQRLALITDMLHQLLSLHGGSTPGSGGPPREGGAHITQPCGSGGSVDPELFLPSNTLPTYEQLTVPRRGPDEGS
* hit, by the source's call; i = inactive; · = no result given; + = active, no number.

SMILES | KCNK3 inh | hERG rescue | KCNK9 block | KCNQ1 pot | KCNQ1 block | KCNQ1 block val | CHO Tl flux | KCNQ2 spec | KCNQ1 KCNE1 spec | others
CCC(=O)NNc1nc2c(C)cc(C)cc2s1 | i | -8 | i | i | i | · | · | · | ·
CC(=O)Nc1sc(C)c(C)c1C(=O)OCC(=O)Nc1ccccc1 | i | · | · | · | · | · | · | · | ·
N#Cc1ccc(NC(=O)Nc2cccc(C#N)c2)cc1 | i | -26 | i | i | 7* | 49* | 0.49 | i | i
Cc1ccc(CNC(=O)c2ccc(N3CCC4(CC3)CC(c3ccccc3)=NO4)c(NC(=O)c3ccc(Br)cc3)c2)cc1 | i | -11 | i | i | i | · | · | · | ·
CCN(CC)c1nc(-c2ccccc2)ncc1S(=O)(=O)c1ccc(C)cc1 | i | -22 | i | i | 6* | 84* | 0.41 | 80%* | 130%*
CC(=O)c1ccc(NC(=O)Nc2cccc(Cl)c2)cc1 | i | -17 | i | i | 8* | 88* | 0.47 | 61%* | i | KCNQ1 APC inh=i
COc1ccc(CNC(=O)CSc2nc3ccccc3n2C(C)=O)cc1 | i | -6 | i | i | i | · | · | · | ·
c1ccc(CNc2c3ccccc3nc3ccccc23)cc1 | i | -24 | i | i | 8* | 39* | 0.41 | 66%* | 48%*
COc1ccccc1OCC(=O)NC1CCSc2ccccc21 (stereo not given) | i | · | · | · | · | · | · | · | ·
CC1CN(c2nc3ccccc3nc2SCC(=O)Nc2cccc(C(F)(F)F)c2)CC(C)O1 (stereo not given) | -15* | -5 | i | i | 10* | 120* | 0.4 | 126%* | 171%* | KCNQ1 APC inh=i
FC(F)(F)c1cccc(-c2nc3nc(Cl)c(Cl)nc3[nH]2)c1 | i | -15 | i | i | 8* | 52* | 0.54 | i | i
Cc1ccccc1C(=O)NC1CCN(CC(=O)Nc2ccccc2Cl)CC1 | i | -6 | i | i | i | · | · | · | ·
COC(=O)CCS(=O)(=O)c1nc(-c2ccccc2)cc(C(F)(F)F)n1 | i | -16 | i | i | 8* | 26* | 0.46 | 80%* | 62%*
CSc1cccc(CN2CCCC(CO)(Cc3cccc(Cl)c3)C2)c1 (stereo not given) | i | -18 | i | i | 7* | 56* | 0.41 | 101%* | 86%*
Oc1ccc(NC(=S)N=Nc2c(O)[nH]c3ccc(Br)cc23)cc1 | i | -17 | i | i | 7* | 108* | 0.4 | 75%* | 158%* | KCNQ1 APC inh=i
Cc1nc2nc(-c3cccs3)cn2nc1C | i | -27 | i | i | 7* | 104* | 0.34* | i | i
COc1cccc(C2C(=O)N(C3CCCCC3)CC(=O)N2Cc2ccc(F)cc2)c1 (stereo not given) | i | -19 | i | i | 6* | 54* | 0.45 | 93%* | 42%*
CCc1cc(C(c2ccc(F)cc2)N2CCOCC2)c(NC(=O)c2ccccc2)s1 (stereo not given) | i | -7 | i | i | 10* | 100* | 0.37* | 99%* | 154%*
COc1ccc(CCNc2ncnc3sc(C)cc23)cc1OC | i | -19 | i | i | 11* | 133* | 0.44 | 80%* | 82%* | KCNQ1 APC inh=i
COc1ccc(/C=C(/CC(=O)Nc2ccccc2)c2nc3ccccc3s2)cc1 | i | -7 | i | i | i | · | · | · | ·
O=C(Nc1ccc2ccccc2c1)c1cn(-c2ccccc2)nc1-c1cccs1 | i | -12 | i | i | i | · | · | · | ·
CCOC(=O)c1sc2nc(CC(=O)OC)nc(NCc3ccc(F)cc3)c2c1C | i | -8 | i | i | i | · | · | · | ·
O=C(Nc1cccc(Cl)c1)N(CCCN1CCOCC1)Cc1ccccc1F | i | -13 | i | i | 11* | 78* | 0.51 | 106%* | 71%*
Cc1ccc(NS(=O)(=O)c2ccc(-n3cccn3)cc2)nc1 | i | -4 | i | i | i | · | · | · | ·
O=C(Cc1cccs1)NCCc1csc(-c2ccccc2)n1 | i | -14 | i | i | i | · | · | · | ·
SMILES | KCNK3 inh | hERG rescue | KCNK9 block | KCNQ1 pot | KCNQ1 block | KCNQ1 block val | CHO Tl flux | KCNQ2 spec | KCNQ1 KCNE1 spec | others
O=C(Nc1cccc(Cl)c1)Nc1ccc2nccnc2c1 | i | -8 | i | i | 7* | 98* | 0.43 | 92%* | 100%* | KCNQ1 APC inh=i
Cc1ccc(C(=O)c2nccn2C)cc1C | i | -5 | i | i | i | · | · | · | ·
c1ccc(-c2cn3nc(-c4ccccc4)c(-c4ccccc4)nc3n2)cc1 | i | -21 | i | i | 6* | + | 0.17* | i | i
CCOc1ccc(Br)cc1S(=O)(=O)Nc1nc(CN2CCOCC2)nc2sc(C)c(C)c12 | i | -13 | i | i | i | · | · | · | ·
O=C1c2ccccc2-c2onc3ccc(N4CCCC4)c1c23 | i | -12 | i | i | i | · | · | · | ·
CCOc1ccc2noc3c2c1C(=O)c1ccccc1-3 | i | -48 | i | i | 32* | + | 0.018* | i | i
OCCNc1nc(Nc2ccc(Br)cc2)nc2ccccc12 | · | -8 | i | i | 15* | 0 | 0.46 | 78%* | i
CC1CC(C)CN(CC(=O)N2CCCc3c2c(=O)oc2ccc(OCc4ccccc4)cc32)C1 (stereo not given) | i | -14 | i | i | 9* | 110* | 0.4 | 100%* | 151%*
O=c1c2ccccc2nc(SCc2cccc(F)c2)n1C1CCCC1 | i | -19 | i | i | 7* | 96* | 0.49 | 81%* | 114%* | KCNQ1 APC inh=i
O=C1CC(=O)C(n2cncn2)C(c2ccc(Cl)cc2)C1 (stereo not given) | i | -8 | i | i | i | · | · | · | ·
CN(C1CCCCC1)S(=O)(=O)c1ccc(NC(=O)c2ccc(Br)o2)cc1 | i | -9 | -8* | i | 7* | 132* | 0.42 | 115%* | 193%* | KCNQ1 APC inh=i
Cc1c2ccccc2nc2c(F)c(NCCO)c(F)c(F)c12 | i | -24 | i | i | 6* | 178* | 0.15* | i | i
COC(=O)c1ccc(NC(=O)c2ccc(NC(=O)c3ccco3)cc2)cc1 | i | -4 | i | i | 6* | 0 | 0.51 | i | 55%*
C=CCn1c(=O)[nH]c2nc3cc(N=CN(C)C)c(C)cc3nc2c1=O | i | -20 | i | i | 8* | 102* | 0.28* | i | 152%*
